Columns and labels:
[1] = folding enthalpy; higher = less favourable; fluorescence melt of hairpins on a sequencing array, two-state fit; details: sodium 0.088 M
Outline: (§1)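 In 50 mM Na-HEPES pH 8.0 containing 25 mM NaCl, hairpins from the library on a sequenced MiSeq flow cell were imaged for Cy3 fluorescence at 2.5 °C steps up to 60 °C, with Cy3 and quencher oligos annealed. After normalisation to pre-quench Cy3 and to control constructs, two-state fits with bootstrapping gave melting temperature and folding enthalpy. Four replicates were combined by inverse-variance weighting, and fitted temperatures were shifted up by 9.35 °C to match UV melts.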

[2] = melting temperature; fluorescence melt of hairpins on a sequencing array, two-state fit, raised by 9.35 °C to match UV melts; details: sodium 0.088 M
Outline: as §1

Sequence | folding enthalpy [1] | Tm [2]
GTCTCTCCGAAAGGAGAC (((..(((....)))))) | -9.6 kcal/mol | 35.8 °C
GGAGAAACGAAAGTTTCC (((..(((....)))))) | -14.1 kcal/mol | 37.7 °C
GATCATCCGCATGATC ((((((....)))))) | -35.9 kcal/mol | 47.8 °C
GCCCAACGAAAGTTGGC (((.(((....)))))) | -12.8 kcal/mol | 57.1 °C
GGGTATCGAAAGATCCCC (((.(((....))).))) | -22.7 kcal/mol | 50.2 °C
GAAAAACCGAAAGGTTTC (((..(((....)))))) | -12.4 kcal/mol | 34.8 °C
GGCCACGAAAGTGGTGCC ((((((....)))..))) | -12.7 kcal/mol | 49.9 °C
GTGGAAGGAAACTTCCAC (((((((....))))))) | -42.7 kcal/mol | 62 °C
GTTAGGGGAAACCCTAAC (((((((....))))))) | -40.5 kcal/mol | 57.9 °C
GATCGGCTACCGATC ((((((...)))))) | -33.9 kcal/mol | 56 °C
GATCGAGCAGTCGATC ((((((....)))))) | -39.7 kcal/mol | 54.3 °C
GATCAATGACTTGATC ((((((....)))))) | -29.1 kcal/mol | 39.7 °C
GATCTCCCTCGAGATC ((((((....)))))) | -41.1 kcal/mol | 51.7 °C
CGTGCCGGAAACGGACG (((.(((....)))))) | -22 kcal/mol | 48.7 °C
GGGCGGGCGAAAGCCCCC (((..(((....)))))) | -11.5 kcal/mol | 51.2 °C
GATCAATGCCTTGATC ((((((....)))))) | -26.2 kcal/mol | 45.3 °C
GGGATGGGAAACCATCCC (((((((....))))))) | -41.5 kcal/mol | 67.4 °C
GGAAACGAAAGTTACTCC ((((((....)))..))) | -10.2 kcal/mol | 22.8 °C
GATCTAATTTTAGATC ((((((....)))))) | -34.2 kcal/mol | 44 °C

Sequence | folding enthalpy [1] | Tm [2]
GTCGGAGGAAACTCCGGC (.(((((....))))).) | -30.5 kcal/mol | 58.5 °C
GCGGGGCTCCGC ((((....)))) | -26.7 kcal/mol | 67.4 °C
GACTACGAAAGTAAGTC ((((((....))).))) | -29.4 kcal/mol | 47.1 °C
GTGGCGGGAAACCGTCAC (((.(((....))).))) | -40.6 kcal/mol | 63.5 °C
GGGCGTGGAAACGTGCCC ((((..(....)..)))) | -41.4 kcal/mol | 54.4 °C
GATGAACGAAAGTTTATC (((.(((....))).))) | -29.3 kcal/mol | 44.6 °C
GCAAGTGGAAACGTTTGC ((((..(....)..)))) | -20.4 kcal/mol | 34.4 °C
GACCACGAAAGTGCAGTC ((((((....)))..))) | -17.5 kcal/mol | 36.6 °C
GTCGTGGGAAACCGCGAC ((((.((....)).)))) | -48.7 kcal/mol | 60.8 °C
GTAGATCGAAAGATATAC (((.(((....))).))) | -32.4 kcal/mol | 42.3 °C
GAGTAGCGAAAGCTGCTC (((.(((....))).))) | -36.6 kcal/mol | 60.1 °C
GGTTTCGAAAGAAACACC ((((((....)))..))) | -11.3 kcal/mol | 45.7 °C
GGTGGCTCGAAAGAGACC (((..(((....)))))) | -13.5 kcal/mol | 42 °C
GCAATCGAAAGATGGTGC ((((((....)))..))) | -21.2 kcal/mol | 36.3 °C
GCTAAGCGAAAGCGCAGC (((..((....))..))) | -30.2 kcal/mol | 66.5 °C
GACCAAGGAAACTTGATC ((.((((....)))).)) | -16.8 kcal/mol | 28.8 °C
GACCGTGGAAACACAGTC (((.(((....))).))) | -23.8 kcal/mol | 40.5 °C
GTCCAGGGAAACCTGGAC (((((((....))))))) | -33.6 kcal/mol | 68.6 °C
GACCAGCGAAAGCTAGTC (((.(((....))).))) | -23.1 kcal/mol | 44.8 °C

Source: the array DNA melting data of Ke et al. (doi:10.1101/2024.01.08.574731)
